Activity calls are given as the source filed them. The calls are words filed in the database; no cut-off is given here.
Key:
Plasma [1] = assay: Maximum unbound fraction in rat plasma at 10 mg/kg, po; type: ADME, organism-based; parameters: dose 10 mg/kg, route oral; details: in vivo
Procedure, shortened: (§1)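 Single-dose oral PK in rats at 10 mg/kg, measuring peak plasma concentration. The maximum unbound level was given alongside rat plasma protein binding (%).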

Rattus norvegicus [2] = assay: Increase of insulin sensitivity in high fat diet-fed Sprague-Dawley rat assessed as decrease in insulin AUC at 10 mg/kg, po qd administered for 24 days followed by glucose challenge by oral glucose tolerance test; type: functional, organism-based; parameters: dose 10 mg/kg
[3] = Volume of distribution at steady state in iv dosed rat; type: ADME, organism-based; details: in vivo, read-out: Vdss
[4] = Ratio of drug level in brain to plasma in rat; type: ADME; details: brain and plasma, read-out: BPR
[5] = Tmax in po dosed rat plasma; type: ADME, organism-based
Procedure, shortened: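 Single-dose rat PK study: compound given orally at 7.9 or 9 mg/kg, depending on compound. Plasma exposure followed over time, and Tmax (h) taken from the plasma concentration–time profile.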

[6] = Tmax in rat plasma at 10 mg/kg, po; type: ADME, organism-based; parameters: dose 10 mg/kg, route oral
Procedure, shortened: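 Single oral dose of 10 mg/kg in rats. Plasma concentrations followed over time, and time to peak plasma level (h) read from the profile.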

[7] = Oral bioavailability in rat; type: ADME, organism-based; details: in vivo
Procedure, shortened: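 Bioavailability from rat single-dose PK, comparing oral dosing (10, 7.9 or 9 mg/kg, depending on compound) with intravenous dosing.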

[8] = Cmax in rat plasma at 10 mg/kg, po; type: ADME, organism-based; parameters: dose 10 mg/kg, route oral; procedure, shortened: as §1
Rattus norvegicus [9] = assay: Maximum unbound fraction in rat at 10 mg/kg, po; type: ADME, organism-based; parameters: dose 10 mg/kg, route oral; details: in vivo; procedure, shortened: as §1
[10] = Plasma protein binding in rat; type: ADME, cell-free; details: read-out: PPB (converted)
[11] = Clearance in iv dosed rat; type: ADME, organism-based; details: in vivo
[12] = Volume of distribution at steady state in rat at 3.3 mg/kg, iv; type: ADME, organism-based; parameters: dose 3.3 mg/kg, route intravenous; details: in vivo, read-out: Vdss
Rattus norvegicus [13] = organism: Rattus norvegicus; assay: Reduction in body weight gain in high fat diet-fed Sprague-Dawley rat at […]; type: functional, organism-based
[14] = Clearance in rat at 3.3 mg/kg, iv; type: ADME, organism-based; parameters: dose 3.3 mg/kg, route intravenous; details: in vivo
Rattus norvegicus [15] = assay: Reduction of leptin level in high fat diet-fed Sprague-Dawley rat plasma at 30 mg/kg, po qd after 24 days by ELISA; type: functional, organism-based; parameters: dose 30 mg/kg
Procedure, shortened: (§2)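 Diet-induced obese Sprague-Dawley rats (high responders), single-housed, groups of n = 9 matched for body weight and MRS body fat; drug given as food admix for 24 days alongside pair-fed groups; body weight and food intake measured daily; body fat by MRS; plasma leptin by ELISA; mean ± SEM, ANOVA with Dunnett's test versus vehicle.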

Rattus norvegicus [16] = assay: Reduction in body fat content in high fat diet-fed Sprague-Dawley rat at 30 mg/kg, po qd after 24 days; type: functional, organism-based; parameters: dose 30 mg/kg; procedure, shortened: as §2
Cannabinoid receptor 2 = Cannabinoid receptor 2 (Homo sapiens, UniProt P34972); assay: Displacement of [3H]CP55940 from human CB2 receptor expressed in CHOK1 cells after 1 hr by liquid scintillation counting analysis; type: cell-based, CHO-K1
Procedure, shortened: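 Membranes from butyrate-treated (5 mM, 24 h) CHO-K1 cells stably expressing human CB2, incubated with 0.3 nM [3H]CP55940 and increasing ligand concentrations, 60 min, 30 °C, pH 7.4 Tris buffer with 0.1% fatty acid-free BSA and 1% DMSO; nonspecific binding with 10 μM CP55940; filtration, scintillation counting; tested in triplicate.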

[17] = Drug uptake in Sprague-Dawley rat brain at 30 mg/kg, po qd after 10 days by LC-MS/MS analysis; type: ADME, organism-based; parameters: dose 30 mg/kg, route oral; details: read-out: Drug uptake
Rattus norvegicus [18] = assay: Maximum unbound fraction in rat at 9 mg/kg, po; type: ADME, organism-based; parameters: dose 9 mg/kg, route oral; details: in vivo
[19] = Cmax in rat plasma at 9 mg/kg, po; type: ADME, organism-based; parameters: dose 9 mg/kg, route oral
Liver microsome = assay: Clearance in rat liver microsomes at 2 uM by LC-MS/MS analysis; type: ADME
Procedure, shortened: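 Rat liver microsomes at 0.5 mg/mL were incubated with 2 μM compound (final) and an NADPH-regenerating system. Aliquots were taken at 1, 3, 6, 9, 15, 25, 35 and 45 min and quenched in acetonitrile containing internal standard. Depletion was measured by LC-MS/MS. Clmic = −slope × 1000 / protein concentration (mg/mL), not corrected for microsomal protein binding.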

Cannabinoid receptor 1 [20] = target: T1, Cannabinoid receptor 1 (Homo sapiens, UniProt P21554); assay: Displacement of [3H]CP55940 from human CB1 receptor expressed in CHOK1 cells after 1 hr by liquid scintillation counting analysis; type: cell-based, CHO-K1
Substance-K receptor = target: T2, Substance-K receptor (Homo sapiens, UniProt P21452); assay: Antagonist activity at human NK2 receptor
T2 sequence (P21452 whole entry): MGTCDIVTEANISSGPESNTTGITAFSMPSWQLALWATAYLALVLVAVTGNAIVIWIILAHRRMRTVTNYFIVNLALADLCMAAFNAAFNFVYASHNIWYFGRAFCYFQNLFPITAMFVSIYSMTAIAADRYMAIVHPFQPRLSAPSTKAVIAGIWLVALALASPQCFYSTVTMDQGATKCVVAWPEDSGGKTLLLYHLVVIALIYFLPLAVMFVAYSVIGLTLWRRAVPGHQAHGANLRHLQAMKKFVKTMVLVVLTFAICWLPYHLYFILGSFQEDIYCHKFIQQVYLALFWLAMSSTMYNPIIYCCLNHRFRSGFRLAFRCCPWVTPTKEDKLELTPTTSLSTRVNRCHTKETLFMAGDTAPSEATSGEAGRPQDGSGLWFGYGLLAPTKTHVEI

[21] = Cmax in Sprague-Dawley rat plasma at 30 mg/kg, po qd after 10 days by LC-MS/MS analysis; type: ADME, organism-based; parameters: dose 30 mg/kg, route oral
Procedure, shortened: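 Male Sprague-Dawley rats (n = 3 per compound) given 30 mg/kg/day as feed admix for 10 days; jugular vein catheter implanted 4 days before sampling; on day 10 switched to drug-free high fat chow, then serial K3EDTA blood samples over 24 h; plasma drug levels by LC-MS.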

Plasma [22] = assay: Maximum unbound fraction in rat plasma at 9 mg/kg, po; type: ADME, organism-based; parameters: dose 9 mg/kg, route oral; details: in vivo
[23] = Ratio of drug level in Sprague-Dawley rat brain to plasma at 30 mg/kg, po qd after 10 days by LC-MS/MS analysis; type: ADME, organism-based; parameters: dose 30 mg/kg, route oral; details: brain and plasma, read-out: BPR
[24] = Tmax in rat plasma at 9 mg/kg, po; type: ADME, organism-based; parameters: dose 9 mg/kg, route oral
Cannabinoid receptor 1 [25] = target: T1, Cannabinoid receptor 1; assay: Antagonist activity at human CB1 receptor overexpressed in HEK cells assessed as [35S]GTPgamma binding after 1 hr by liquid scintillation counting analysis; type: functional, cell-based, HEK293
[26] = Oral bioavailability in rat at 9 mg/kg; type: ADME, organism-based; details: in vivo
Rattus norvegicus [27] = assay: Increase of insulin sensitivity in high fat diet-fed Sprague-Dawley rat assessed as decrease in insulin AUC at 30 mg/kg, po qd administered for 24 days followed by glucose challenge by oral glucose tolerance test; type: functional, organism-based; parameters: dose 30 mg/kg
Plasma [28] = assay: Maximum unbound fraction in rat plasma at 7.9 mg/kg, po; type: ADME, organism-based; parameters: dose 7.9 mg/kg, route oral; details: in vivo
[29] = Oral bioavailability in rat at 7.9 mg/kg; type: ADME, organism-based; details: in vivo
[30] = Cmax in rat plasma at 7.9 mg/kg, po; type: ADME, organism-based; parameters: dose 7.9 mg/kg, route oral
Rattus norvegicus [31] = assay: Maximum unbound fraction in rat at 7.9 mg/kg, po; type: ADME, organism-based; parameters: dose 7.9 mg/kg, route oral; details: in vivo
[32] = Clearance in rat at 1 mg/kg, iv; type: ADME, organism-based; parameters: dose 1 mg/kg, route intravenous; details: in vivo
[33] = Tmax in rat plasma at 7.9 mg/kg, po; type: ADME, organism-based; parameters: dose 7.9 mg/kg, route oral
Hepatocyte = assay: Intrinsic clearance in rat hepatocytes at 10 uM by LC-MS/MS analysis; type: ADME, cell-based
[34] = Volume of distribution at steady state in rat at 1 mg/kg, iv; type: ADME, organism-based; parameters: dose 1 mg/kg, route intravenous; details: in vivo, read-out: Vdss

T1 sequence (P21554 whole entry): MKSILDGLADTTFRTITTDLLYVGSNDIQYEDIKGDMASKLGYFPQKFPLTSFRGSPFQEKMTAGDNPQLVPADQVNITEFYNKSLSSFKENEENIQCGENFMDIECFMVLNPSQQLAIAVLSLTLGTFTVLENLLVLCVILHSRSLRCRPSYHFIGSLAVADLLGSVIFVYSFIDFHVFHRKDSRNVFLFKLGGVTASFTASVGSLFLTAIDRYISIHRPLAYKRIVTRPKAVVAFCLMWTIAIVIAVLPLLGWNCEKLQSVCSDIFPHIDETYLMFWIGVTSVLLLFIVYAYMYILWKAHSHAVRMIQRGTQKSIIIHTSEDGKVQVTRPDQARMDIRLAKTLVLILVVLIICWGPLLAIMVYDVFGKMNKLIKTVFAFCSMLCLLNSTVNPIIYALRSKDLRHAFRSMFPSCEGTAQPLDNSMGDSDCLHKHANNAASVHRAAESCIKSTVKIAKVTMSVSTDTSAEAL
Sequence of Cannabinoid receptor 2 (P34972 whole entry): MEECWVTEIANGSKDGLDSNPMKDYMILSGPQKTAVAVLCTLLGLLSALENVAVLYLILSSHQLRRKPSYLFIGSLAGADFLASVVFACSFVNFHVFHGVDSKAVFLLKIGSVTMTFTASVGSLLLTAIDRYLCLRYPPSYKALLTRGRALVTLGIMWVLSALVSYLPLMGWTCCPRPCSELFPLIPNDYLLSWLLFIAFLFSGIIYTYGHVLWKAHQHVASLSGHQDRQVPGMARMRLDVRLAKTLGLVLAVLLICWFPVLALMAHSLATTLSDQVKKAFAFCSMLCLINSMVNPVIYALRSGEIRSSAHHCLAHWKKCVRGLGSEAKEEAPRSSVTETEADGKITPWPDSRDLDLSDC

SMILES | Kp [4] | fraction unbound [10] | Activity (Rattus norvegicus [13]) | Activity (Rattus norvegicus [15]) | Activity (Rattus norvegicus [16]) | Ki (Cannabinoid receptor 2) | concentration at 240 h [17] | CLH (Liver microsome) | Ki (Cannabinoid receptor 1 [20]) | Cmax [21] | Kp at 240 h [23] | EC50 (Cannabinoid receptor 1 [25]) | other results
Cc1c(C(=O)NN2CCCCC2)nn(-c2ccc(Cl)cc2Cl)c1-c1ccc(Cl)cc1 [RIMONABANT] | 3 | 0.003 |  |  |  |  |  |  |  |  |  |  | Cp(f)max (Plasma [1]): 0.83 ng/mL; Activity (Rattus norvegicus [2]): Active; Vd [3]: 11.5 L/kg; Tmax [5]: 1 h; Tmax [6]: 1.5 h; bioavailability [7]: 12%; Cmax [8]: 244 ng/mL; fCmax (Rattus norvegicus [9]): 1.8 nM; clearance [11]: 17 mL/min/kg
COCCOc1ncc(C(=O)N[C@@H]2CCCC[C@H]2O)cc1-c1ccc(Cl)cc1 | 0.1 | 0.039 | inactive | inactive | inactive | > 10000 nM | 130 ng/g | 98 µL/min/mg | 5.1 nM | 1000 ng/mL | 0.13 | 11.6 nM | Vd [12]: 0.7 L/kg; clearance [14]: 18.6 mL/min/kg; fCmax (Rattus norvegicus [18]): 156 nM; Cmax [19]: 1620 ng/mL; IC50 (Substance-K receptor): 46000 nM; Cp(f)max (Plasma [22]): 63 ng/mL; Tmax [24]: 0.5 h; bioavailability [26]: 84%
O=C(N[C@@H]1CCCC[C@H]1O)c1cnc(OCC2CC2)c(-c2ccc(Cl)cc2)c1 | 0.7 | < 0.016 | Active | Active | Active | > 7000 nM | 1400 ng/g | 64 µL/min/mg |  | 1020 ng/mL | 1.3 | 3.9 nM | Activity (Rattus norvegicus [27]): Active; Cp(f)max (Plasma [28]): < 11 ng/mL; bioavailability [29]: 23%; Cmax [30]: 729 ng/mL; fCmax (Rattus norvegicus [31]): < 28 nM; clearance [32]: 7.4 mL/min/kg; Tmax [33]: 1.9 h; CLH (Hepatocyte): 3.3 µL/min; Vd [34]: 1.8 L/kg
O=C(N[C@@H]1CCCC[C@H]1O)c1cnc(OCc2ncccn2)c(-c2ccc(Cl)cc2)c1 |  |  |  |  |  | > 10000 nM |  | 12 µL/min/mg | 51.6 nM |  |  |  | 

Source: ChEMBL document CHEMBL3108674, “6-Alkoxy-5-aryl-3-pyridinecarboxamides, a new series of bioavailable cannabinoid receptor type 1 (CB1) antagonists including peripherally selective compounds” (J Med Chem, 2013)
